Legend:
HT-29 = assay: Growth inhibition of human HT-29 cells assessed as cell growth at 10^-8 M incubated for 48 hrs by sulforhodamine B assay relative to control; assay type: functional; conditions: HT-29, 48 h, read-out: Activity
TK-10 = assay: Growth inhibition of human TK10 cells assessed as cell growth at 10^-7 M incubated for 48 hrs by sulforhodamine B assay relative to control; assay type: functional; conditions: TK-10, 48 h, read-out: Activity
HOP-62 = assay: Growth inhibition of human HOP62 cells assessed as cell growth at 10^-7 M incubated for 48 hrs by sulforhodamine B assay relative to control; assay type: functional; conditions: HOP-62, 48 h, read-out: Activity
SNB-19 = assay: Growth inhibition of human SNB19 cells assessed as cell growth at 10^-6 M incubated for 48 hrs by sulforhodamine B assay relative to control; assay type: functional; conditions: SNB-19, 48 h, read-out: Activity
SK-MEL-28 = assay: Growth inhibition of human SK-MEL-28 cells assessed as cell growth at 10^-6 M incubated for 48 hrs by sulforhodamine B assay relative to control; assay type: functional; conditions: SK-MEL-28, 48 h, read-out: Activity
RXF 393 [1] = assay: Growth inhibition of human RXF393 cells assessed as cell growth at 10^-8 M incubated for 48 hrs by sulforhodamine B assay relative to control; assay type: functional; conditions: RXF 393, 48 h, read-out: Activity
MDA-MB-231 [2] = assay: Growth inhibition of human MDA-MB-231 cells assessed as cell growth at 10^-5 M incubated for 48 hrs by sulforhodamine B assay relative to control; assay type: functional; conditions: MDA-MB-231, 48 h, read-out: Activity
HCT-116 [3] = assay: Growth inhibition of human HCT116 cells assessed as cell growth at 10^-8 M incubated for 48 hrs by sulforhodamine B assay relative to control; assay type: functional; conditions: HCT-116, 48 h, read-out: Activity
HCT-15 = assay: Growth inhibition of human HCT15 cells assessed as cell growth at 10^-8 M incubated for 48 hrs by sulforhodamine B assay relative to control; assay type: functional; conditions: HCT-15, 48 h, read-out: Activity
L1210 = assay: Antiproliferative activity against mouse L1210 cells after 48 hrs by Coulter counter method; assay type: functional, cell-based; conditions: L1210, 48 h
Method in brief: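 Cell count assay in 96-well microtiter plates; (5–7.5) × 10⁴ tumor cells per well plus test compound. Cells proliferated at 37 °C in humidified CO₂-controlled atmosphere, 48 h for murine leukemia L1210, 72 h for human lymphocytic CEM and cervix carcinoma HeLa. Counted by Coulter counter; IC₅₀ is the concentration that inhibits proliferation by 50%.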

Malme-3M = assay: Growth inhibition of human MALME-3M cells assessed as cell growth at 10^-8 M incubated for 48 hrs by sulforhodamine B assay relative to control; assay type: functional; conditions: read-out: Activity
NCI/ADR-RES [4] = assay: Growth inhibition of human NCI/ADR-RES cells assessed as cell growth at 10^-5 M incubated for 48 hrs by sulforhodamine B assay relative to control; assay type: functional; conditions: read-out: Activity
RXF 393 [5] = assay: Cytotoxicity against human RXF393 cells after 48 hrs by SRB assay; assay type: functional; conditions: RXF 393, 48 h
HCT-116 [6] = assay: Growth inhibition of human HCT116 cells assessed as cell growth at 10^-5 M incubated for 48 hrs by sulforhodamine B assay relative to control; assay type: functional; conditions: HCT-116, 48 h, read-out: Activity
UACC-62 = assay: Growth inhibition of human UACC62 cells assessed as cell growth at 10^-7 M incubated for 48 hrs by sulforhodamine B assay relative to control; assay type: functional; conditions: UACC-62, 48 h, read-out: Activity
MDA-MB-468 = assay: Growth inhibition of human MDA-MB-468 cells assessed as cell growth at 10^-8 M incubated for 48 hrs by sulforhodamine B assay relative to control; assay type: functional; conditions: MDA-MB-468, 48 h, read-out: Activity
NCI/ADR-RES [7] = assay: Growth inhibition of human NCI/ADR-RES cells assessed as cell growth at 10^-7 M incubated for 48 hrs by sulforhodamine B assay relative to control; assay type: functional; conditions: read-out: Activity
SW-620 [8] = assay: Growth inhibition of human SW620 cells assessed as cell growth at 10^-6 M incubated for 48 hrs by sulforhodamine B assay relative to control; assay type: functional; conditions: SW-620, 48 h, read-out: Activity
SF-268 = assay: Growth inhibition of human SF268 cells assessed as cell growth at 10^-5 M incubated for 48 hrs by sulforhodamine B assay relative to control; assay type: functional; conditions: SF-268, 48 h, read-out: Activity
HMEC-1 = assay: Antiproliferative activity against HMEC1 cells after 4 days by Coulter counter method; assay type: cell-based; conditions: Homo sapiens, HMEC-1, 96 h
Method in brief: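 Primary HUVEC, primary HMVEC-d and the HMEC-1 line seeded at 20,000 cells/well in gelatin-coated plates in EC growth medium (EGM2). After overnight incubation, 5-fold compound dilutions added. Cells proliferated four days with compound, then trypsinized and counted by Coulter counter to derive IC₅₀.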

PC-3 = assay: Growth inhibition of human PC3 cells assessed as cell growth at 10^-4 M incubated for 48 hrs by sulforhodamine B assay relative to control; assay type: functional; conditions: PC-3, 48 h, read-out: Activity
MDA-MB-231 [9] = assay: Growth inhibition of human MDA-MB-231 cells assessed as cell growth at 10^-4 M incubated for 48 hrs by sulforhodamine B assay relative to control; assay type: functional; conditions: MDA-MB-231, 48 h, read-out: Activity
BT-549 = assay: Cytotoxicity against human BT549 cells after 48 hrs by SRB assay; assay type: functional; conditions: BT-549, 48 h
SW-620 [10] = assay: Growth inhibition of human SW620 cells assessed as cell growth at 10^-7 M incubated for 48 hrs by sulforhodamine B assay relative to control; assay type: functional; conditions: SW-620, 48 h, read-out: Activity
ACHN = assay: Growth inhibition of human ACHN cells assessed as cell growth at 10^-5 M incubated for 48 hrs by sulforhodamine B assay relative to control; assay type: functional; conditions: read-out: Activity
M14 = assay: Growth inhibition of human M14 cells assessed as cell growth at 10^-8 M incubated for 48 hrs by sulforhodamine B assay relative to control; assay type: functional; conditions: M14, 48 h, read-out: Activity
SN12C = assay: Growth inhibition of human SN12C cells assessed as cell growth at 10^-4 M incubated for 48 hrs by sulforhodamine B assay relative to control; assay type: functional; conditions: read-out: Activity
A549 = assay: Growth inhibition of human A549/ATCC cells assessed as cell growth at 10^-7 M incubated for 48 hrs by sulforhodamine B assay relative to control; assay type: functional; conditions: A549, 48 h, read-out: Activity
HL-60(TB) = assay: Cytotoxicity against human HL-60(TB) cells after 48 hrs by SRB assay; assay type: functional; conditions: HL-60, 48 h; for CC50: read-out: pLC50 (the source's name) (converted)
DU-145 = assay: Growth inhibition of human DU145 cells assessed as cell growth at 10^-4 M incubated for 48 hrs by sulforhodamine B assay relative to control; assay type: functional; conditions: DU-145, 48 h, read-out: Activity
RPMI-8226 = assay: Growth inhibition of human RPMI8226 cells assessed as cell growth at 10^-6 M incubated for 48 hrs by sulforhodamine B assay relative to control; assay type: functional; conditions: RPMI-8226, 48 h, read-out: Activity
[11] = read-out: LC50 (the source's name)
[12] = read-out: pLC50 (the source's name) (converted)

SMILES	growth at 0.01 µM (HT-29) [%]	growth at 0.1 µM (TK-10) [%]	growth at 0.1 µM (HOP-62) [%]	growth at 1 µM (SNB-19) [%]	growth at 1 µM (SK-MEL-28) [%]	growth at 0.01 µM (RXF 393 [1]) [%]	growth at 10 µM (MDA-MB-231 [2]) [%]	growth at 0.01 µM (HCT-116 [3]) [%]	growth at 0.01 µM (HCT-15) [%]	IC50 (L1210) [nM]	growth at 0.01 µM (Malme-3M) [%]	growth at 10 µM (NCI/ADR-RES [4]) [%]	TGI (RXF 393 [5]; read-out: TGI) [nM]	growth at 10 µM (HCT-116 [6]) [%]	growth at 0.1 µM (UACC-62) [%]	growth at 0.01 µM (MDA-MB-468) [%]	growth at 0.1 µM (NCI/ADR-RES [7]) [%]	growth at 1 µM (SW-620 [8]) [%]	growth at 10 µM (SF-268) [%]	IC50 (HMEC-1) [nM]	further results
C#C[C@@]1(O)[C@@H](CO)O[C@@H](n2cc(Br)c3c(N)ncnc32)[C@@H]1O	78 to 94	99 to 103	68 to 86	6	61 to 68	99	1 to 6	83	80 to 84	28	100 to 102	-9	653 to 2290	3 to 5	56 to 84	88 to 99	34 to 41	4 to 9	7 to 11	4.5	GI50 (RXF 393 [5]; read-out: GI50): 205 to 479 nM; CC50 (RXF 393 [5]; [11]): > 100000 nM; growth at 100 µM (PC-3): -5%; growth at 100 µM (MDA-MB-231 [9]): 9%; GI50 (BT-549; read-out: GI50): 147 to 234 nM; CC50 (BT-549; [11]): > 100000 nM; TGI (BT-549; read-out: TGI): 536 to 819 nM; growth at 0.1 µM (SW-620 [10]): 18 to 45%; growth at 10 µM (ACHN): -7%; growth at 0.01 µM (M14): 92 to 94%; growth at 100 µM (SN12C): 1 to 5%; growth at 0.1 µM (A549): 48 to 80%; GI50 (HL-60(TB); read-out: GI50): 21.8 to 71.6 nM; TGI (HL-60(TB); read-out: TGI): 75.7 to 313 nM; CC50 (HL-60(TB)): 5250 nM; growth at 100 µM (DU-145): 8 to 10%
C#C[C@@]1(O)[C@@H](CO)O[C@@H](n2ccc3c(N)ncnc32)[C@@H]1O	99	110	103	67	94	99	-20	91	92	380	86	-7	4600	2	101	93	92	38	5	61	GI50 (RXF 393 [5]; read-out: pGI50 (converted)): 1910 nM; CC50 (RXF 393 [5]; [12]): 12900 nM; TGI (RXF 393 [5]; read-out: pTGI (converted)): 4570 nM; growth at 1 µM (RPMI-8226): 44%; growth at 100 µM (PC-3): -62%; growth at 100 µM (MDA-MB-231 [9]): -53%; TGI (BT-549; read-out: TGI): 3640 nM; GI50 (BT-549; read-out: pGI50 (converted)): 1620 nM; CC50 (BT-549; [12]): 8130 nM; TGI (BT-549; read-out: pTGI (converted)): 3630 nM; growth at 0.1 µM (SW-620 [10]): 77%; growth at 10 µM (ACHN): -18%; growth at 0.01 µM (M14): 93%; growth at 100 µM (SN12C): -64%; growth at 0.1 µM (A549): 107%; TGI (HL-60(TB); read-out: TGI): 5490 nM; GI50 (HL-60(TB); read-out: pGI50 (converted)): 1580 nM; CC50 (HL-60(TB)): > 100000 nM; TGI (HL-60(TB); read-out: pTGI (converted)): 5500 nM; growth at 100 µM (DU-145): -48%
C#C[C@@]1(O)[C@@H](CO)O[C@@H](n2cc(I)c3c(N)ncnc32)[C@@H]1O	56 to 73	85 to 96	72 to 75	8 to 26	62 to 78	94 to 102	10 to 12	83 to 95	74 to 84	56	85 to 98	-4	2010 to 2540	3	81 to 84	81 to 93	41 to 47	12 to 17	7	18	GI50 (RXF 393 [5]; read-out: GI50): 418 to 463 nM; CC50 (RXF 393 [5]; [11]): 7840 to 100000 nM; growth at 1 µM (RPMI-8226): 23 to 27%; growth at 100 µM (MDA-MB-231 [9]): 11 to 12%; GI50 (BT-549; read-out: GI50): 175 to 384 nM; TGI (BT-549; read-out: TGI): 3260 to 4940 nM; CC50 (BT-549; [12]): > 100000 nM; growth at 0.1 µM (SW-620 [10]): 39%; growth at 10 µM (ACHN): 5%; growth at 0.01 µM (M14): 85 to 94%; growth at 100 µM (SN12C): 6%; growth at 0.1 µM (A549): 69 to 80%; GI50 (HL-60(TB); read-out: GI50): 31.5 to 67.8 nM; TGI (HL-60(TB); read-out: TGI): 200 to 343 nM; CC50 (HL-60(TB)): > 100000 nM; growth at 100 µM (DU-145): 7 to 10%

From ChEMBL document CHEMBL4270599, “Synthesis of a 3'-C-ethynyl-β-d-ribofuranose purine nucleoside library: Discovery of C7-deazapurine analogs as potent antiproliferative nucleosides” (Eur J Med Chem, 2018)
